Test: Toxicity liver stage against HepG2, at 10uM
Format: cell-based
Design: test concentration 10 uM, cell line HepG2-A16-CD81EGFP
Conditions: human, HepG2-A16-CD81EGFP cells; read-out: INHIBITION
Outline: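 Uninfected HepG2-A16-CD81EGFP cells, 3 × 10^3 per well, 1536-well, plated on prespotted compound at 10 μM final, parasite-free screening media added to match infected plates; puromycin 10 μM positive, DMSO 0.5% negative; run in parallel with 48 h PbLuc assay at 37 °C, 5% CO2; viability by CellTiter-Glo luminescence, normalized to controls.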

SMILES | cytotoxicity at 10 µM
O=C1CCC(=O)c2oc3ccccc3c2N1 | 4.34%
Cc1cccc(O[C@H]2COCCN(C3CCC3)C2)n1 | -4.81%
CN1CCOC[C@H]1c1nc(-c2ccccc2)c[nH]1 | -7.24%
COc1ccc(-c2noc([C@@H](C)NC(=O)NC(C)(C)C)c2C(=O)O)cc1 | -1.63%
COc1ccc(CN2C[C@H]3CN(C(=O)c4ccno4)CCN3C2=O)cc1 | -4.23%
CN1[C@@H](CCC(=O)NCc2ccc(F)cc2)CNC(=O)[C@H]2NCC[C@H]21 | 7.6%
Cc1cccc(CNC[C@H]2Cn3cc(-c4ccccc4)nc3CO2)n1 | -2.59%
COc1cccc(-c2nc(C)c(C(=O)N[C@H](CO)CC(C)C)s2)c1 | 5.08%
Cc1cccc2c1N(C)C(=O)C21CC(=O)Nc2c1cnn2C(C)(C)C (stereo not given) | -1.65%
Cc1nn2cnnc2c(C)c1CCC(=O)Nc1nnc(C(C)C)s1 | -3.25%
CC(C)c1sc(Cl)nc1C(=O)NCc1ccncc1 | 0.649%
Cn1c(-c2ccccc2)nn(CCNS(=O)(=O)c2ccccc2Cl)c1=O | -2.85%
Cn1cnc2c1C(C(=O)N1CCCC1)N(S(C)(=O)=O)CC2 (stereo not given) | 6.22%
O=C1NCCO[C@H]2CN(C(=O)CCc3ccc(Cl)cc3)CC[C@@H]12 | 11.1%
Cc1noc(C)c1CN1C[C@@H]2COC[C@]2(COc2ccc(C#N)cn2)C1 | 9.49%
Cc1ccoc1C(=O)N1C[C@@H]2COC[C@]2(CNS(C)(=O)=O)C1 | -1.14%
O=C(c1cc(-n2cccc2)ccc1Cl)N1CCC2(CC1)OCCO2 | -7.58%
Cn1nc(C(=O)NN2CCOCC2)c(Cl)c1C(F)(F)F | 2.99%
CCCn1nnc(NCc2cc(Br)cc(Br)c2OC)n1 | 12.6%
CSc1ncnc(NCc2ccccc2F)c1C#N | 1.67%
CCC(=O)NCCNC(=O)c1nn(C)c(C)c1Cl | 5.05%
CCC(=O)Nc1nnc(CCOc2ccccc2OC)s1 | 2.38%

SMILES | cytotoxicity at 10 µM
CN1CCCCC(C2CCN(S(=O)(=O)c3cn(C)cn3)CC2)C1=O (stereo not given) | 3.13%
CC(C)(C)c1ccc(C(=O)NCCCNC(=O)c2cnccn2)cc1 | 6.58%
Cc1n[nH]c(C)c1CC(=O)N1CCC(O)(CN2CCOCC2)C1 (stereo not given) | 3.1%
CNc1cc(C(=O)N2CCOC(C(=O)NC3CCCC3)C2)ccn1 (stereo not given) | 8.16%
CO[C@H]1CN(S(=O)(=O)c2ccc(F)cc2)C[C@@]12CCCO2 | 13.2%
Cc1cccc(C(=O)N2CC(Cc3nccc4ccn(C)c34)C2)n1 | -40.5%
CC(C)CC(=O)N1CCN(Cc2cc(-c3ccncc3)nn2C)CC1 | -23.2%
CCc1ncnc(N2CCCC(c3cc(C(N)=O)[nH]n3)C2)c1F (stereo not given) | -4.68%
CC(NCc1ccccn1)c1ccc(N2CCN(C)CC2)c(F)c1 (stereo not given) | -7.85%
CC(C)c1nc(CC(=O)N2CCN(C)CC2c2ccccc2)cs1 (stereo not given) | -12.6%
CC(C(=O)N(Cc1ccc(C#N)cc1)CC(F)(F)F)S(C)(=O)=O (stereo not given) | -2.6%
O=C1CC(N(C(=O)Cc2csc(-c3ccccc3)n2)C2CC2)C(=O)N1 (stereo not given) | 3.51%
O=c1[nH]cnc2c1CCN(S(=O)(=O)c1cccc(OC(F)(F)F)c1)C2 | -2.87%
Cc1cc(C(=O)NCCSC2CCCC2)no1 | -2.21%
Cc1cc(C(=O)N2CCNC(=O)C2)c(C)n1CC(F)(F)F | 0.962%
CN1CCN(CCOc2ccc(NC(=O)c3ccc[nH]3)cc2)CC1 | -3.26%
O=C(OCCNc1ncccn1)c1ccc(Cl)s1 | -2.43%
CC(C)(C)C1CCC(O)(CNC(=O)CCS(C)(=O)=O)CC1 (stereo not given) | 6.51%
COc1ccc(Cl)cc1CCNC(=O)NCc1ncnn1C | 2.06%
CC(NC(=O)N1CCCCCC1)c1ccc(S(N)(=O)=O)cc1 (stereo not given) | -6.06%
CN1N=C(C(=O)N2CCN(c3ncccc3Cl)CC2)CCC1=O | 0.0793%
O=C(NCCC(=O)N1CCCC1)C(OC1CCCC1)c1ccccc1 (stereo not given) | -4.36%

SMILES | cytotoxicity at 10 µM
CCNC(=O)NC(=O)CNc1cc(C(=O)OC)cc(C(F)(F)F)c1 | -7.03%
CN1CCCN(c2nc3c(cnn3C(C)(C)C)c(=O)[nH]2)CC1 | -11.9%
CC(C)c1nc(C2CCCN(c3ncccn3)C2)no1 (stereo not given) | 12.4%
O=C(NCC(O)COc1ccccc1)C1(c2ccc(F)cc2)CC1 (stereo not given) | 1.3%
c1cc(-c2noc(-c3cc(C4CC4)on3)n2)cc(N2CCCCC2)n1 | 4.64%
CCCNC(=O)CN1CCN(c2nc(CC)ns2)CC1 | -3.53%
O=C(CNc1cc2c(cc1Cl)OCCO2)NCC(F)(F)F | 0.49%
CN(C)C(=O)CCS(=O)(=O)Cc1coc(-c2ccc(F)cc2)n1 | -2.26%
Cc1cccc(CNC(=O)Nc2ccn(CCN(C)C)n2)c1 | -4.47%
CN(CCc1ccncc1)C(=O)C1CSCN1C(=O)CC(C)(C)C (stereo not given) | 10.2%
N#Cc1ccc(N2CCC(c3nc(C(F)(F)F)c[nH]3)CC2)nc1 | -7.09%
Cc1nsc(NC2CC(=O)N(C(C)(C)C)C2)n1 (stereo not given) | -8.52%
COc1ncnc(N(C)C)c1NC(=O)Cc1c[nH]c2ccc(F)cc12 | -4.2%
O=C(CNc1cc(Br)ccc1Br)NC1CCS(=O)(=O)C1 (stereo not given) | -5.88%
O=C(Nc1ccc2c(c1)OC1(CCCCC1)O2)c1ccc(=O)[nH]n1 | 14.1%
CC1CCN(C(=O)C(C)N2CCN(c3nccs3)CC2)CC1 (stereo not given) | 0.583%
CCCN(Cc1cnn(C)c1)CC1CCCN(S(C)(=O)=O)C1 (stereo not given) | 15.1%
CC(=O)N1CCN(C(=O)CNc2ccc3sccc3c2)CC1 | 0.335%
CCN(Cc1cnn(C)c1)C(=O)c1ccccc1O | 1.89%
CC(C)(C)CC(=O)N1CSCC1C(=O)NCc1cccc(C#N)c1 (stereo not given) | -9.78%
O=C(CSc1nnc[nH]1)NCc1sccc1Br | 0.388%
N#Cc1ccc(N2CCN(c3ccc4nncn4n3)CC2)nc1 | -13.3%

SMILES | cytotoxicity at 10 µM
O=c1oc(-c2cccs2)nn1CC(O)c1ccc(F)cc1 (stereo not given) | 20.4%
CC(OCC(F)(F)F)C(=O)N1CCCCC1 (stereo not given) | -3.45%
CCn1cncc1-c1nc2c([nH]1)CC(C)(C)CNC2=O | 7.51%
Cc1noc(C)c1CNC(=O)c1cn(CCC2CCCCN2)nn1 (stereo not given) | 0.872%
CC(C)C(=O)N1CCN(C(=O)c2cc(Cl)no2)[C@H]2CS(=O)(=O)C[C@H]21 | 8.48%
COc1ccc(C(C(=O)O)N(C)Cc2ccon2)cc1Cl (stereo not given) | -5.02%
Cc1cc(CN2CCN(C(=O)C3CCC3)[C@@H]3CS(=O)(=O)C[C@@H]32)ccc1F | 0.66%
Cc1ccc(C(=O)N2CCc3ncccc3C2)cc1N1CCNC1=O | -4.33%
COc1ccc(OC)c(C2CCN(C(=O)CCc3n[nH]c(N)n3)C2)c1 (stereo not given) | 5.27%
c1cnnc(-c2noc(COCC3CCCO3)n2)c1 (stereo not given) | 2.66%
Cc1ccnc(NCC2(N(C)C)CCOCC2)n1 | 3.81%
CCn1nc(C)c(CN(CCOC)C(=O)c2cnc(C)nc2O)c1C | -2.27%
COc1cccc(N2CCN(Cc3ccc4ccn(C)c4c3)CC2=O)c1 | 17.3%
Cc1nn(C)c2nc(N(Cc3ccncc3)CC3CCCO3)sc12 (stereo not given) | 9.42%
CCc1nc(C)c([C@H]2CN(C)C[C@@H]2C(=O)Nc2ccc3[nH]ncc3c2)[nH]1 | -1.67%
COC(=O)c1ccc2ccn(CC3CCCCO3)c(=O)c2c1 (stereo not given) | -0.551%
CN1CCCN(C(=O)c2cnc(C(C)(C)C)nc2O)CC1 | -0.0816%
CN(Cc1cc(-c2ccncc2)no1)Cc1nccn1C | 0.884%
CN(C)CCNc1cc(-c2ccc[nH]c2=O)c2cc[nH]c2n1 | 9.26%
Cc1nc(C)n(CCNC(=O)C(C)n2ccnc2C(C)C)n1 (stereo not given) | -6.57%
Cc1ccsc1[C@@H]1CCN(C(=O)CCOc2ccccc2)C[C@H]1O | -0.602%
COCC(=O)N1Cc2c(-c3cccc(C)c3)nc(N)nc2C1C (stereo not given) | -0.607%

SMILES | cytotoxicity at 10 µM
CC(C)N1CCCC(CN(C)c2ccc(Cn3ccnc3)cn2)C1 (stereo not given) | -127%
CC(C)(C)c1ncc2c(n1)CN(C(=O)c1ccncc1)C2 | -12.5%
Cn1c(Cn2ccnc2)nnc1C1CCN(Cc2cccnc2N)CC1 | -8.37%
CCOc1ncccc1CNc1nnc(C)c(C)c1C#N | -12.1%
O=C(NCCNC(=O)c1scnc1Cl)c1ccoc1 | -7.91%
COCc1nc(C(=O)N2CCCC(n3ccnc3C)C2)cs1 (stereo not given) | -33.6%
Cc1cnn(CC2CCCN2CC(=O)Nc2cc(C)on2)c1 (stereo not given) | -26.7%
CCc1nc(CN2CCN(C(C)c3nc(C4CC4)no3)CC2)no1 (stereo not given) | -9.45%
CCc1n[nH]c(C2CN(C(=O)c3cscn3)CCO2)n1 (stereo not given) | 5.08%
O=C(NCCc1ccn(-c2ccccc2)n1)N1CCCC(CO)C1 (stereo not given) | -23.1%
COc1ccnc(N2CCCN(C(=O)Cc3ccc(C)s3)CC2)n1 | -2.12%
Cc1ccc(C(=O)Nc2cc(C(C)C)n[nH]2)cn1 | 55.8%
Cn1ccc(C(=O)N2CCN(CCc3ccccc3)CC2)cc1=O | 5.8%
CN(C)CCN1C(=O)CCC12CCCN(C(=O)c1ccncc1F)C2 (stereo not given) | 3.06%
c1csc(CN2CCC3(COCCN(CC4CC4)C3)C2)n1 (stereo not given) | 1.44%
Cn1cc(N2C(=O)CC[C@@H]3[C@H]2CCN3Cc2cccc(C#N)c2)cn1 | 8.51%
Cc1nnc(N2C[C@@H](Oc3ccccn3)[C@H]3OCCC[C@H]32)s1 | -5%
Cn1ccnc1C(=O)NCc1cnc2n1CCN(CC1CC1)CC2 | 5.93%
CCS(=O)(=O)N1C[C@H]2CCC[C@@]2(COc2ccccn2)C1 | -4.09%
CCN1CCCn2c(nc(CNC(=O)c3cnoc3C)cc2=O)C1 | 6.13%
COCCN1C[C@@H]2CC[C@H]1CN(Cc1cc(=O)c3cc(C)ccc3[nH]1)C2 | -5.31%
O[C@@H]1CC(CNCC2CCCC2)(COc2cccnc2)C[C@@H]1O (stereo not given in full) | -6.53%
